MrgX1 antagonist = antagonists of human MrgX1 receptor | Q96LB2 | B-score at 10 µM | 310,000 compounds, 1.3% hits | MRGX1-HEK293 calcium flux, Fluo-4, BAM8-22 antagonism; active compounds read low;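 active = calcium-response B-score plate-corrected more than 3 library SD below zero, starting fluorescence within 5 deviations, no agonist response on first addition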;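 note: peak minus trough fluorescence over baseline after final BAM8-22 challenge near maximal dose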
RGS4 pot = potentiators or activators of RGS4; HEK293 M3R/inducible RGS4, carbachol calcium flux Fluo4; active compounds read low; B-score at 10 µM; 310,000 compounds, 0.92% hits; AID 463111;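 active = B-score of the integrated calcium signal more than 4 SD below the library mean, with starting fluorescence not abnormally high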;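 note: negative B-score means reduced calcium response which marks RGS4 activation or potentiation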
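Detection: kinetic calcium fluorescence imaging with Fluo4-AM dye, 2 µM / Material: HEK293 cells with stable M3R and inducible RGS4 / Schedule: recording 10 s baseline at 1 Hz, 100 s post-agonist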
MrgX1 ag = agonists of human MrgX1 receptor. Q96LB2. MrgX1-HEK293 cells, Fluo-4 calcium fluorescence, agonist mode; active compounds read high. B-score at 10 µM. 310,000 compounds, 0.44% hits;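 active = calcium response B-score plate-corrected fluorescence ratio at least 3 library SD, with starting fluorescence B-score inside 5 SD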
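Material – MrgX1-expressing HEK293 cells · Input – 15,000 cells seeded per well · Dosing – compound as first of three additions · Times – overnight seeding, then 1 h dark dye loading · Measured by – kinetic Fluo-4 NW fluorescence of intracellular calcium · Read-out – B-scored fluorescence response ratio · Benchmarks – positive and negative control wells on each plate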
RGS4 inh = human RGS4 inhibition | P49798 | B-score at 10 µM | HEK293 M3R/RGS4 inducible, Fluo-4 calcium flux; active compounds read high; triggered by carbachol at its EC20 | AID 463165 | 310,000 compounds, 0.45% hits;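 active = B-score, a plate-corrected calcium signal, over three deviations above library mean, with baseline fluorescence within five deviations of library mean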;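 note: RGS4 expression induced by doxycycline in cells with stable M3 receptor; B-score is computed from the integrated fluorescence ratio over baseline after carbachol; higher B-score means a larger calcium signal and so more RGS4 inhibition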
Target sequence (P49798 whole entry, looked up): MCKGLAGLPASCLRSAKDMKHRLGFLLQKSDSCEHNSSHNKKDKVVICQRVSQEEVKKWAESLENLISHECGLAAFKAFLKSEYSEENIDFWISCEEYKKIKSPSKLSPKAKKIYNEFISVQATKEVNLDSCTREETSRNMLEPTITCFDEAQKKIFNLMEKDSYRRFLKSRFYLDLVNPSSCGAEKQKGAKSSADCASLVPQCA
MrgX1 PAM = allosterically activates human MrgX1 receptor signaling; 310,000 compounds, 0.63% hits; AID 588675; B-score at 10 µM; Q96LB2; MrgX1-HEK293, Fluo-4 calcium flux, FDSS; active compounds read high;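 active = plate-corrected calcium response at least 3 library SD above typical, normal starting fluorescence, not activating the receptor alone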;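 note: compound read alongside a low EC10 to EC30 dose of BAM8-22 agonist; peak minus trough fluorescence over baseline measured at the second addition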
RGS4 block valid = RGS4 inhibitor validation. shares compounds with RGS4 inh. HEK293 M3R/RGS4, carbachol calcium Fluo-4 fluorescence; carbachol added at its EC20; 0 = buffer wells, 100 = carbachol control. calcium response, % at 10 µM. 1,700 compounds, 65% hits. AID 492999;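 active = duplicate-averaged calcium response above the buffer-only control mean plus 5 SD of those controls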;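 note: integrated fluorescence ratio F max minus min over baseline F0; higher response in RGS4-induced cells means RGS4 inhibition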
M3R Ca ctr = counter-screen for RGS4 inhibitors: effect in non-induced cells. shares compounds with RGS4 inh. HEK293 M3R non-induced, carbachol calcium Fluo-4; submaximal (EC20) carbachol stimulus; buffer wells 0%, carbachol control wells 100%. activity (percent), % at 10 µM. 1,900 compounds, 20% hits. AID 493000; call rule not given here;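 note: RGS4 induction absent so cells express M3R without RGS4; higher means more calcium signal and flags a non-specific hit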
RGS4 inh ctr2 = second counter-screen for RGS4 inhibitors: non-induced cells without carbachol; calcium response (agonist-mode artifact), % at 10 µM; 1,900 compounds, 22% hits; HEK293 M3R/RGS4 non-induced, Fluo-4 calcium, no carbachol; normalised: buffer wells 0%, carbachol wells 100%; shares compounds with RGS4 inh;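 active = duplicate-averaged calcium rise in uninduced cells above buffer wells' mean plus 5 SD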
An asterisk follows results filed as active; i = inactive; x = no result given. Rows were chosen to be rich in hits. Some 3.5% of all compounds tested hit in one or more screens of this group.

SMILES	MrgX1 antagonist	RGS4 pot	MrgX1 ag	RGS4 inh	MrgX1 PAM	RGS4 block valid	M3R Ca ctr	RGS4 inh ctr2
Cc1cccc(N(Cc2cc3ccc(C)cc3[nH]c2=O)C(=O)c2ccco2)c1	i	i	i	i	i	x	i	i
COC(=O)c1cc(=O)n(-c2ccccc2)c(=Nc2ccccc2)s1	i	i	i	8.05*	i	19.0%*	i	i
O=C1C(=O)N(Cc2ccccc2)C(=O)N1CCN1C(=O)c2ccccc2C1=O	i	i	i	i	i	x	x	x
CCc1ccc2c(Cl)c(C(=O)N/N=C/c3c[nH]c4ccccc34)sc2c1	i	i	i	4.78*	i	17.5%*	39.5%*	8.5%*
COc1cc(NC(=O)CCc2nnc3ccc(N4CCC5(CC4)OCCO5)nn23)cc(OC)c1	i	i	i	i	i	x	x	x
Cc1ccc(C(C2C(=O)CC(C)(C)CC2=O)C2C(=O)CC(C)(C)CC2=O)s1	i	i	i	24.5*	i	17.0%*	i	i
COc1ccc(C(C[N+](=O)[O-])c2c(C)[nH]n(-c3ccccc3)c2=O)cc1 (stereo not drawn)	i	i	39.9*	28.5*	i	54.0%*	84.5%*	21.0%*
COc1ccccc1/C=N/OCC(=O)NCc1ccc2c(c1)OCO2	i	i	i	i	i	x	x	x
CCCCC1=CC2=C(c3ccco3)C(=O)C(C)(OC(=O)c3ccc(OC)cc3)C(=O)C2=CN1C1CCCC1 (stereo not drawn)	i	i	i	i	i	i	i	102.0%*
CC(=O)c1sc2nc(-c3cccs3)ccc2c1N	i	i	i	i	i	x	x	x
Cc1cc(C)n2nc(C(=O)N/N=C/c3cn(C)nc3C)nc2n1	i	i	i	i	i	x	x	x
CCOC(=O)c1cnc(Nc2nc3ccccc3o2)nc1C	i	i	i	i	i	x	x	x
OC[C@H]1O[C@@H](n2cnc3c(NC4CCCC4)ncnc32)[C@H](O)[C@@H]1O	i	i	i	i	i	x	x	x
NC1=NC(=O)/C(=C/C=C/c2cccs2)S1	i	i	i	i	i	x	x	x
O=C(OCC(=O)N1CCCc2ccccc21)c1cc(Br)ccc1O	i	i	i	i	i	x	x	x
Cc1[nH]nc(N)c1N=Nc1ccc(Br)cc1	i	i	i	16.8*	i	20.5%*	i	i
O=C(NNc1ccccc1)Nc1ccccc1F	i	i	i	i	i	x	x	x
CCCCC1=CC2=C(c3ccco3)C(=O)C(C)(OC(=O)c3ccc(OC)cc3)C(=O)C2=CN1C1CC1 (stereo not drawn)	i	i	i	9.33*	i	5.5%*	i	i
Cc1cccnc1NC(=O)C1c2ccccc2Oc2ccccc21	i	i	i	8.24*	i	10.0%*	i	i
COc1ccc(C2C(C#N)=C(N)Oc3c2c(-c2ccccc2)nn3-c2ccccc2)c(OC)c1OC (stereo not drawn)	i	i	i	i	i	x	i	i
CCc1cccc(N(C(=O)c2csnn2)C(C(=O)NC(C)(C)C)c2ccncc2)c1 (stereo not drawn)	i	i	i	i	i	x	x	x
O=C(O)C(c1ccccc1)N1C(=O)/C(=C\c2ccc(-c3ccc(Br)cc3)o2)SC1=S (stereo not drawn)	x	-7.76*	x	9.56*	x	9.0%*	i	234.0%*

Source: PubChem
